{"source": "ChEMBL document CHEMBL4325899", "about": "“Synthesis and photocytotoxic activity of [1,2,3]triazolo[4,5-h][1,6]naphthyridines and [1,3]oxazolo[5,4-h][1,6]naphthyridines” (Eur J Med Chem, 2019)", "key": {"[1]": {"system": "MCF7", "assay": "Induction of ROS generation in human MCF7 cells at 0.5 to 2 uM preincubated for 30 mins followed by irradiation at 1.5 J/cm2 for 2 hrs in presence of NAC by H2DCFDA probe-based fluorescence assay", "assay_type": "functional, cell-based", "in_short": "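This is the DCF assay in MCF7 cells run as for irradiated samples (30 min compound, 10 µM H2DCFDA, 1.5 J/cm²). Before treatment, cells were pre-incubated with N-acetylcysteine at […]. Fluorescence was read 2 h after light exposure, relative to irradiated untreated controls, with three independent experiments.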"}, "[2]": {"system": "A-375", "assay": "Phototoxicity against human A375 cells preincubated for 5 mins followed by compound washout and subsequent UV irradiation at 1.5 J/cm2 for 5 mins measured after 72 hrs by MTT assay", "assay_type": "functional, cell-based", "settings": "A-375, light or radiation study", "in_short": "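Compounds were diluted in DMSO (0.5% final), applied in triplicate for 5 min, then washed out with PBS. After medium removal, cells were irradiated on ice for 5 min at 365 nm (1.5 J/cm²) and then kept 72 h at 37 °C. Viability was read by MTT at 540 nm and expressed relative to 0.5% DMSO controls given the same treatment. EC50 is the concentration killing 50%, as the mean ± SD of at least three experiments.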"}, "[3]": {"system": "MCF7", "assay": "Phototoxicity index, ratio of CC50 for human MCF7 cells to EC50 for human MCF7 cells under UV irradiation at 1.5 J/cm2"}, "[4]": {"system": "MCF7", "assay": "Induction of ROS generation in human MCF7 cells at 0.5 to 2 uM preincubated for 30 mins followed by irradiation at 1.5 J/cm2 for 2 hrs by H2DCFDA probe-based fluorescence assay (reference value: 100%)", "assay_type": "functional", "in_short": "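MCF7 cells (3x10⁴) were plated 24 h ahead to reach 80–90% confluence. Compounds were applied for 30 min in phenol-red-free, serum-free medium, and H2DCFDA (10 µM) was added 15 min before irradiation (1.5 J/cm², ~365 nm) or no irradiation. DCF fluorescence (485/535 nm) was read 2 h after light and expressed relative to untreated controls (100%). PMA (400 nM) served as positive control; three independent experiments.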"}, "[5]": {"system": "MCF7", "assay": "Cell cycle arrest in human MCF7 cells assessed as accumulation of cells at G2/M phase at EC25 after 24 hrs under UV-irradiation by propidium iodide staining-based flow cytometric analysis (reference value: 26.3%)", "assay_type": "functional"}, "[6]": {"system": "MCF7", "assay": "Induction of apoptosis in human MCF7 cells assessed as apoptotic cells at EC25 to EC75 after 4 hrs in presence of photoirradiation by Annexin V-FITC/propidium iodide staining-based flow cytometric analysis relative to control", "assay_type": "functional"}, "[7]": {"system": "MCF7", "assay": "Induction of apoptosis in human MCF7 cells assessed as necrotic cells at EC25 to EC75 after 4 hrs in presence of photoirradiation by Annexin V-FITC/propidium iodide staining-based flow cytometric analysis relative to control", "assay_type": "functional"}, "[8]": {"system": "MCF7", "assay": "Induction of mitochondrial dysfunction in human MCF7 cells assessed as organelle swelling at 2 uM after 120 mins in presence of UV irradiation by Mitotracker Orange CMTM-ROS staining-based confocal microscopic analysis", "assay_type": "functional, cell-based", "in_short": "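MCF7 cells (4x10⁵) were plated on glass slides for 24 h. They were then loaded with MitoTracker Orange CMTM-ROS (150 nM) for 45 min in phenol-red-free, serum-free medium, before 2 µM compound and UV photoactivation. Cells were fixed in 2% PFA 20 min or 2 h after UV and imaged confocally (ex 543 nm, em 560–620 nm). PMA (400 nM) served as ROS-inducer control.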"}, "[9]": {"system": "MCF7", "assay": "Induction of lysosomal activation in human MCF7 cells at 2 uM after 20 mins in presence of UV irradiation by Lysotracker Green DND 26 staining-based confocal microscopic analysis", "assay_type": "functional, cell-based", "in_short": "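MCF7 cells (4x10⁵) on glass slides were loaded with LysoTracker Green DND-26 (175 nM) for 45 min in phenol-red-free, serum-free medium, before 2 µM compound with or without UV activation. Cells were fixed in 2% PFA 20 min or 2 h after UV and imaged confocally (ex 488 nm, em 500–530 nm). Controls were untreated cells with and without irradiation, and cells given PMA (400 nM).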"}, "[10]": {"system": "MCF7", "assay": "Cell cycle arrest in human MCF7 cells assessed as accumulation of cells at G0/G1 phase at EC50 after 24 hrs under UV-irradiation by propidium iodide staining-based flow cytometric analysis (reference value: 44.2%)", "assay_type": "functional"}, "[11]": {"system": "MCF7", "assay": "Cell cycle arrest in human MCF7 cells assessed as accumulation of cells at G2/M phase at EC50 after 24 hrs under UV-irradiation by propidium iodide staining-based flow cytometric analysis (reference value: 26.3%)", "assay_type": "functional"}, "[12]": {"system": "MCF7", "assay": "Cell cycle arrest in human MCF7 cells assessed as accumulation of cells at subG1 phase at EC75 after 24 hrs under UV-irradiation by propidium iodide staining-based flow cytometric analysis (reference value: 4.8%)", "assay_type": "functional"}, "[13]": {"system": "MCF7", "assay": "Cell cycle arrest in human MCF7 cells assessed as accumulation of cells at S phase at EC75 after 24 hrs under UV-irradiation by propidium iodide staining-based flow cytometric analysis (reference value: 24.7%)", "assay_type": "functional"}, "[14]": {"assay": "Drug localization in cytoplasm of human MCF7 cells assessed as punctate formation at 2 uM measured within 10 mins by confocal microscopic analysis", "assay_type": "ADME, subcellular", "settings": "mcf7, 10 min"}}, "note": "The source made the active and inactive calls. The calls are words filed in the database; no cut-off is given here.", "data": [{"smiles": "COc1ccc(-c2nc3c(nc(C)c4ccc(-c5ccccc5)nc43)o2)cc1", "values": [{"measurement": "Activity", "setting": "[1]", "result": "inactive"}, {"measurement": "EC50", "setting": "[2]", "result": 11, "unit": "nM"}, {"measurement": "Ratio CC50/EC50", "setting": "[3]", "result": ">5000"}, {"measurement": "Activity", "setting": "[4]", "result": 227, "unit": "%"}, {"measurement": "Activity", "setting": "[5]", "result": 26.8, "unit": "%"}, {"measurement": "Activity", "setting": "[6]", "result": "34 - 50%"}, {"measurement": "Activity", "setting": "[7]", "result": 10, "unit": "%"}, {"measurement": "Activity", "setting": "[8]", "result": "Active"}, {"measurement": "Activity", "setting": "[9]", "result": "Active"}, {"measurement": "Activity", "setting": "[10]", "result": 43.1, "unit": "%"}, {"measurement": "Activity", "setting": "[11]", "result": 26.9, "unit": "%"}, {"measurement": "Activity", "setting": "[12]", "result": 4.4, "unit": "%"}, {"measurement": "Activity", "setting": "[13]", "result": 26.3, "unit": "%"}, {"measurement": "Drug uptake", "setting": "[14]", "result": "Active"}]}]}
